Laboratory results taken from ChEMBL document CHEMBL1149910, “2-(6-aryl-3(Z)-hexen-1,5-diynyl)anilines as a new class of potent antitubulin agents” (J Med Chem, 2008).

Columns and labels:
Assay type in all cases: functional
[1] = test system: K562; assay: Cytotoxicity against human K562 cells
Method in brief: (§1)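 Tested in the NCI in vitro antitumor screening protocol across a tumor cell line panel. GI₅₀ is the concentration producing a 50% reduction in cell growth.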

[2] = test system: HCT-15; assay: Cytotoxicity against human HCT15 cells; method in brief: as §1
[3] = test system: SNB-75; assay: Cytotoxicity against human SNB75 cells; settings: read-out: pGI50 (converted); method in brief: as §1
[4] = test system: UACC-62; assay: Cytotoxicity against human UACC62 cells; settings: read-out: pGI50 (converted)
Method in brief: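 NCI in vitro antitumor screening protocol; GI50 taken as the concentration giving 50% reduction in cell growth.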

[5] = test system: OVCAR-3; assay: Cytotoxicity against human OVCAR-3 cells; method in brief: as §1
[6] = test system: MDA-MB-231; assay: Cytotoxicity against human MDA-MB-231 cells; method in brief: as §1
[7] = test system: MDA-MB-435; assay: Cytotoxicity against human MDA-MB-435 cells; method in brief: as §1
[8] = test system: K562; assay: Cell cycle arrest in human K562 cells assessed as accumulation at G0/G1 phase at 50 uM after 24 hrs by flow cytometry
Method in brief: (§2)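 K-562 human leukemia cells were grown in RPMI 1640 with 10% fetal calf serum, glutamine and penicillin/streptomycin at 37 °C in 5% CO₂. Cells were exposed to compound at 50 µM for 24 h, then pelleted and PBS-washed. They were fixed in ice-cold ethanol for 30 min, treated with 1 mg/mL RNase A at 37 °C for 30 min, and stained with propidium iodide and Triton X-100 for 30 min at room temperature in the dark. Per-phase and sub-G1 percentages came from flow cytometry gating.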

[9] = test system: K562; assay: Cell cycle arrest in human K562 cells assessed as accumulation at S phase at 50 uM after 24 hrs by flow cytometry; method in brief: as §2
[10] = test system: K562; assay: Cell cycle arrest in human K562 cells assessed as accumulation at G2/M phase at 50 uM after 24 hrs by flow cytometry; method in brief: as §2
[11] = test system: K562; assay: Cell cycle arrest in human K562 cells assessed as accumulation at sub-G1 phase at 50 uM after 24 hrs by flow cytometry; method in brief: as §2
[12] = test system: MDA-MB-231; assay: Cell cycle arrest in human MDA-MB-231 cells assessed as accumulation of 2N cells at 2 uM after 24 hrs by flow cytometry
[13] = test system: MDA-MB-231; assay: Cell cycle arrest in human MDA-MB-231 cells assessed as accumulation at sub-G1 phase at 2 uM after 24 hrs by flow cytometry
[14] = test system: MDA-MB-231; assay: Cell cycle arrest in human MDA-MB-231 cells assessed as accumulation of 4N cells at 2 uM after 24 hrs by flow cytometry
[15] = test system: MDA-MB-231; assay: Cell cycle arrest in human MDA-MB-231 cells assessed as accumulation of >4N cells at 2 uM after 24 hrs by flow cytometry
[16] = test system: MDA-MB-231; assay: Cell cycle arrest in human MDA-MB-231 cells assessed as accumulation of 2N cells at 2 uM after 72 hrs by flow cytometry
[17] = test system: MDA-MB-231; assay: Cell cycle arrest in human MDA-MB-231 cells assessed as accumulation at sub-G1 phase at 2 uM after 72 hrs by flow cytometry
[18] = test system: MDA-MB-231; assay: Cell cycle arrest in human MDA-MB-231 cells assessed as accumulation of 4N cells at 2 uM after 72 hrs by flow cytometry
[19] = test system: MDA-MB-231; assay: Cell cycle arrest in human MDA-MB-231 cells assessed as accumulation of >4N cells at 2 uM after 72 hrs by flow cytometry

| SMILES | GI50 [1] [µM] | GI50 [2] [µM] | GI50 [3] [µM] | GI50 [4] [µM] | GI50 [5] [µM] | GI50 [6] [µM] | GI50 [7] [µM] | Activity [8] [%] | Activity [9] [%] | Activity [10] [%] | Activity [11] [%] | Activity [12] [%] | Activity [13] [%] | Activity [14] [%] | Activity [15] [%] | Activity [16] [%] | Activity [17] [%] | Activity [18] [%] | Activity [19] [%] |
| --- | --- | --- | --- | --- | --- | --- | --- | --- | --- | --- | --- | --- | --- | --- | --- | --- | --- | --- | --- |
| Nc1ccccc1C#C/C=C\C#Cc1ccccc1OC(F)(F)F | 2.51 | 3.98 | 2.51 | 6.31 | 3.98 | 5.01 | 1.26 | 4.5 | 24.1 | 71.4 | 30.55 | – | – | – | – | – | – | – | – |
| Nc1ccccc1C#C/C=C\C#Cc1ccccc1[N+](=O)[O-] | 0.501 | 0.794 | 12.6 | 2 | 3.98 | 0.398 | 0.398 | 42.7 | 41 | 16.3 | 11.13 | – | – | – | – | – | – | – | – |
| COc1ccc(/C=C\c2cc(OC)c(OC)c(OC)c2)cc1O [COMBRETASTATIN A4] | 0.0316 | 0.0316 | 0.794 | 0.01 | 0.0398 | 0.01 | 0.0316 | – | – | – | – | – | – | – | – | – | – | – | – |
| Nc1ccccc1C#C/C=C\C#Cc1ccc(F)cc1F | 5.01 | 12.6 | – | 15.8 | 6.31 | 15.8 | 2.51 | 32.5 | 33.1 | 34.4 | 10.04 | – | – | – | – | – | – | – | – |
| COc1cc2c(c(OC)c1OC)-c1ccc(OC)c(=O)cc1[C@@H](NC(C)=O)CC2 [COLCHICINE] | 0.0126 | 0.126 | 0.0251 | 0.0251 | 0.0158 | 0.316 | 0.01 | – | – | – | – | 10.2 | 23.3 | 55.2 | 11.3 | 6.9 | 60 | 21.6 | 11.5 |
| Nc1ccccc1C#C/C=C\C#CC#C/C=C\C#Cc1ccccc1N | 0.794 | 3.98 | 3.16 | 2 | 2.51 | 1.58 | 3.16 | 22.8 | 25 | 52.2 | 9.19 | – | – | – | – | – | – | – | – |
| CCOC(=O)c1ccccc1C#C/C=C\C#Cc1ccccc1N | – | – | – | – | – | – | – | 5.9 | 12.7 | 81.4 | 28.68 | – | – | – | – | – | – | – | – |
| Nc1ccccc1C#C/C=C\C#Cc1c(F)c(F)c(F)c(F)c1F | 15.8 | 15.8 | 39.8 | 12.6 | 15.8 | 2.51 | 15.8 | 43.6 | 38.5 | 17.9 | 27.34 | – | – | – | – | – | – | – | – |
| Nc1ccccc1C#C/C=C\C#Cc1ccccc1F | 3.16 | 5.01 | – | 7.94 | 3.16 | 10 | 2 | 22.1 | 40.9 | 37 | 11.5 | – | – | – | – | – | – | – | – |
| Nc1ccccc1C#C/C=C\C#Cc1ccc([N+](=O)[O-])cc1 | – | – | – | – | – | – | – | 35 | 46.2 | 18.8 | 15.78 | – | – | – | – | – | – | – | – |
